# Measured values of several laboratories.
# Lines come from different studies, so protocols differ.
# Target: 5'-AMP-activated protein kinase catalytic subunit alpha-2 (PRKAA2, Homo sapiens, UniProt P54646)
SMILES,observed,method,tested at,remaining binding [%]
N[C@@H]1CCN(c2nccc(-c3cnn4ncccc34)n2)C1,binding,,1 µM,98
CCN1CCN(Cc2ccc(C(=O)Nc3ccc(C)c(Oc4ccc5c(c4)CC(=O)N5)c3)cc2C(F)(F)F)CC1,binding,competition with immobilised ligand,1 µM,100
Nc1ncc2c(n1)-c1c([nH]c3ccc(C#CC4CC4)cc13)CCCC2,binding,competition with immobilised ligand,1 µM,85
CN(C)c1nccc(-c2cnn3ncccc23)n1,binding,,1 µM,100
CC1=C(C#N)[C@@H](c2ccc3[nH]nc(C)c3c2)C(C#N)=C(c2ccc(Cl)cc2)N1,cell-free assay,competition with immobilised ligand,1 µM,95.3
FC(F)(F)Oc1cccc(-c2cnc3ccc(-c4ccncc4)nn23)c1,cell-free assay,competition with immobilised ligand,5 µM,80
CNC(=O)[C@@H]1CC[C@@H](n2c(-c3ccc4cnccc4c3)nc3ccc(C(=O)NCc4cccc(C(N)=O)c4)cc32)C1,binding,competition with immobilised ligand,1 µM,91
CN(C)c1ncc(F)c(-c2cnn3ncccc23)n1,binding,,1 µM,100
O=C(c1ccc(Nc2ncc(Cl)c(-c3ccc(Cl)s3)n2)cc1)N1CCC(N2CCCC2)CC1,binding,competition with immobilised ligand,1 µM,8.2
C[C@H]1CCN(c2nccc(-c3cnn4ncccc34)n2)C1,binding,,1 µM,84
O=C(NS(=O)(=O)c1ccc(NCC2CCOCC2)c([N+](=O)[O-])c1)c1ccc(N2CCN(Cc3ccc(C(F)(F)F)cc3-c3ccc(Cl)cc3)CC2)cc1Oc1cnc2[nH]ccc2c1,cell-free assay,competition with immobilised ligand,1 µM,100
O=C(c1ccc(Nc2nccc(-c3cc4ccccc4s3)n2)cc1)N1CCC(N2CCCC2)CC1,binding,competition with immobilised ligand,1 µM,31
CC(=O)c1c(NS(C)(=O)=O)c2cc(-c3ccc(Cl)cc3)c(-c3ccc(Cl)cc3Cl)nc2n(C)c1=O,cell-free assay,competition with immobilised ligand,1 µM,85
CN(c1nccc(-c2cnn3ncccc23)n1)C1CC1,binding,,1 µM,100
Cc1c(NC(=O)c2cc(C(N)=O)nc3cc(F)ccc23)c(C(F)(F)F)nn1Cc1ccc(C#N)cc1,cell-free assay,competition with immobilised ligand,1 µM,100
O=C(NCC1CCOCC1)c1n[nH]cc1NC(=O)c1c(F)cccc1F,binding,competition with immobilised ligand,1 µM,100
CNC(=O)Nc1ccc2c(c1)[C@@]1(CC2)OC(=O)N(CC(=O)N(Cc2ccc(F)cc2)[C@@H](C)C(F)(F)F)C1=O,cell-free assay,competition with immobilised ligand,1 µM,57
CN(CCCC(F)(F)F)c1nccc(-c2cnn3ncccc23)n1,binding,,1 µM,100
O=C(NCc1ncc(C(F)(F)F)cc1Cl)c1ccc2c(c1)C1(CCS(=O)(=O)CC1)[C@H](C1CC1)N2S(=O)(=O)c1ccc(F)cc1,cell-free assay,competition with immobilised ligand,1 µM,100
COc1ncc2cc3ccccc3nc2c1C#N,cell-free assay,competition with immobilised ligand,5 µM,96
C[C@H](c1ccc(F)cc1)N(Cc1cccc(C(=O)O)c1)C(=O)c1cnc2ccccc2c1,cell-free assay,competition with immobilised ligand,1 µM,100
O=C(NCCCN1CCOCC1)c1ccc(Nc2nccc(-c3cc4ccccc4s3)n2)cc1,binding,competition with immobilised ligand,1 µM,41
